From ChEMBL document CHEMBL2331493, “Chemical tagging of a drug target using 5-sulfonyl tetrazole” (Bioorg Med Chem Lett, 2013)
The source made the active and inactive calls. The rule behind the calls is not given here.

What was measured:
[1] = molecular target: Peptidyl-prolyl cis-trans isomerase A (Homo sapiens) (UniProt P62937); assay: Binding affinity to cyclophilin A in human Jurkat cell lysates at 1.1 uM after 24 hrs by SDS-PAGE analysis in presence of cyclosporine A
[2] = molecular target: Peptidyl-prolyl cis-trans isomerase A (Homo sapiens) (UniProt P62937); assay: Binding affinity to biotin-tagged cyclophilin A in human Jurkat cell lysates at 1.1 uM after 24 hrs by SDS-PAGE analysis
How it was run: (§1)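 Biotinylated probe incubated with a lysate of Jurkat cells (human leukemia T cells). The lysate was then mixed with streptavidin beads to pull down proteins with affinity for the probe. Bead-captured proteins were resolved by SDS–PAGE, and protein bands were read out.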

[3] = molecular target: Peptidyl-prolyl cis-trans isomerase A (Homo sapiens) (UniProt P62937); assay: Binding affinity to cyclophilin A in human Jurkat cell lysates at 1.1 uM after 24 hrs by Western blot analysis
[4] = molecular target: Peptidyl-prolyl cis-trans isomerase A (Homo sapiens) (UniProt P62937); assay: Binding affinity to cyclophilin A in human Jurkat cell lysates at 1.1 uM after 24 hrs by SDS-PAGE analysis; how it was run: as §1
[5] = molecular target: Peptidyl-prolyl cis-trans isomerase A (Homo sapiens) (UniProt P62937); assay: Binding affinity to cyclophilin A in human Jurkat cell lysates at 1.1 uM after 24 hrs by SDS-PAGE analysis in presence of N-ethylmaleimide

Peptidyl-prolyl cis-trans isomerase A (Homo sapiens), sequence (P62937 whole entry, looked up): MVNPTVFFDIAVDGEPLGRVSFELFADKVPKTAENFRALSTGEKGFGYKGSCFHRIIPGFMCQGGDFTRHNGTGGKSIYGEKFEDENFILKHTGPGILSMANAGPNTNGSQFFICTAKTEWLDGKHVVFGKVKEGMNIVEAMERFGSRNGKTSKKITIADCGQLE

Row | Activity [1] | Activity [2] | Activity [3] | Activity [4] | Activity [5] | Compound
1 | inactive | inactive | Active | Active | – | CC[C@@H]1NC(=O)[C@H]([C@H](O)[C@H](C)C/C=N\OCC(=O)NCCCC(=O)NCCCCNC(=O)CCSc2nnnn2CCCCCNC(=O)CCCC[C@@H]2SC[C@@H]3NC(=O)N[C@@H]32)N(C)C(=O)[C@H](C(C)C)N(C)C(=O)[C@H](CC(C)C)N(C)C(=O)[C@H](CC(C)C)N(C)C(=O)[C@@H](C)NC(=O)[C@H](C)NC(=O)[C@H](CC(C)C)N(C)C(=O)[C@H](C(C)C)NC(=O)[C@H](CC(C)C)N(C)C(=O)CN(C)C1=O
2 | – | – | – | inactive | – | CC(C)(C)OC(=O)NCCCC(=O)NCCCCNC(=O)CCSc1nnnn1CCCCCNC(=O)CCCC[C@@H]1SC[C@@H]2NC(=O)N[C@@H]21
3 | – | – | – | inactive | – | CC(C)(C)OC(=O)NCCCC(=O)NCCCCNC(=O)CCS(=O)(=O)c1nnnn1CCCCCNC(=O)CCCC[C@@H]1SC[C@@H]2NC(=O)N[C@@H]21
4 | inactive | – | Active | Active | Active | CC[C@@H]1NC(=O)[C@H]([C@H](O)[C@H](C)C/C=N\OCC(=O)NCCCC(=O)NCCCCNC(=O)CCS(=O)(=O)c2nnnn2CCCCCNC(=O)CCCC[C@@H]2SC[C@@H]3NC(=O)N[C@@H]32)N(C)C(=O)[C@H](C(C)C)N(C)C(=O)[C@H](CC(C)C)N(C)C(=O)[C@H](CC(C)C)N(C)C(=O)[C@@H](C)NC(=O)[C@H](C)NC(=O)[C@H](CC(C)C)N(C)C(=O)[C@H](C(C)C)NC(=O)[C@H](CC(C)C)N(C)C(=O)CN(C)C1=O
